Data as given in ChEMBL document CHEMBL1770055, “Regioselective one pot synthesis of 3,3'-diindolylethylene derivatives and study of their cytotoxic activity” (Bioorg Med Chem Lett, 2011).

How the values were obtained:
K562 = assay: Cytotoxicity against human K562 cells assessed as cell growth inhibition after 48 hrs by MTS-PMS assay; type: functional, cell-based; conditions: K562, 48 h
Procedure, shortened: (§1)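 Cells seeded at 5 × 10^4 per 200 µl and exposed to compounds at 0–100 µM, in triplicate, for 48 h at 37 °C, 5% CO2. MTS (2.0 mg/ml) and PMS (0.92 mg/ml) were mixed 10:1 and added, followed by 3 h at 37 °C. Absorbance (formazan) was read at 490 nm. Viability is expressed as % of untreated. IC50 was obtained by graphic extrapolation.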

U-937 [1] = assay: Cytotoxicity against human U937 cells assessed as cell growth inhibition after 48 hrs by MTS-PMS assay; type: functional, cell-based; conditions: U-937, 48 h; procedure, shortened: as §1
U-937 [2] = assay: Induction of apoptosis in human U937 cells assessed as late apoptotic cells at 13.06 uM after 8 hrs using annexin V/propidium iodide staining by flow cytometry (reference value: 5.83%); type: functional
U-937 [3] = assay: Induction of apoptosis in human U937 cells assessed as apoptotic cells at 13.06 uM after 8 hrs using annexin V/propidium iodide staining by flow cytometry (reference value: 2.42%); type: functional
U-937 [4] = assay: Induction of apoptosis in human U937 cells assessed as pre-necrotic cells at 13.06 uM after 8 hrs using annexin V/propidium iodide staining by flow cytometry (reference value: 0.30%); type: functional

## C=C(c1c(-c2ccccc2)[nH]c2ccccc12)c1c(-c2ccccc2)[nH]c2ccccc12
K562
  IC50: > 100 µM
U-937 [1]
  IC50: > 100 µM

## C=C(c1c(-c2cccc(Cl)c2)[nH]c2ccccc12)c1c(-c2cccc(Cl)c2)[nH]c2ccccc12
K562
  IC50: 40.3 µM
U-937 [1]
  IC50: 46.9 µM

## ClC=C(c1c(-c2ccccc2)[nH]c2ccccc12)c1c(-c2ccccc2)[nH]c2ccccc12
K562
  IC50: 18.2 µM
U-937 [1]
  IC50: 13.1 µM
U-937 [2]
  Activity: 11.68%
U-937 [3]
  Activity: 41%
U-937 [4]
  Activity: 1.3%

## C=C(c1c(-c2ccc(Cl)cc2Cl)[nH]c2ccccc12)c1c(-c2ccc(Cl)cc2Cl)[nH]c2ccccc12
K562
  IC50: > 100 µM
U-937 [1]
  IC50: > 100 µM

## C=C(c1c(-c2cccc(Br)c2)[nH]c2ccccc12)c1c(-c2cccc(Br)c2)[nH]c2ccccc12
K562
  IC50: > 100 µM
U-937 [1]
  IC50: > 100 µM

## C=C(c1c(-c2ccccc2OC)[nH]c2ccccc12)c1c(-c2ccccc2OC)[nH]c2ccccc12
K562
  IC50: 92.6 µM
U-937 [1]
  IC50: 71.6 µM

## C=C(c1c(-c2ccc(OC)c(OC)c2)[nH]c2ccccc12)c1c(-c2ccc(OC)c(OC)c2)[nH]c2ccccc12
K562
  IC50: > 100 µM
U-937 [1]
  IC50: > 100 µM
